According to paper PMC12065821 (Scientific Reports, 2025):
Where a SMILES comes first, the peptide text is derived from it. Bridges are numbered along the chain shown (N, C = ends). [ ]: non-standard residue; d: D form. The star is where a group is joined. Heptanoyl(6-Me) = CC(C)CCCCC(=O)*; Dab = NCC[C@H](N)C(=O)O

Columns and labels:
[1] = Plasma PK of CMS/CMS-E2 and formed colistin/colistin B; type: in vivo, rats; settings: rat plasma, LC-MS/MS, NCA, mean ± SD
Procedure, shortened: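 Male Sprague-Dawley rats were dosed once i.p. in saline, and serial jugular-vein blood was taken before and after dosing. Blood was heparinised (1%), spun at 4,982 × g for 10 min at 4 °C, and plasma stored at −70 °C. Plasma (40 µL) went through WCX solid-phase extraction with polymyxin B1 internal standard, then LC-MS/MS. Prodrug was total (acid-hydrolysed) minus free analyte. […] Values are mean ± SD, compared by Wilcoxon rank sum.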

[2] = Kidney PK of CMS/CMS-E2 and formed colistin/colistin B; type: in vivo, rats; settings: for Kp: kidney (cortex) / plasma, colistin/colistin B; for Tmax formed colistin/colistin B in kidneys / Cmax formed colistin/colistin B in kidneys: rat kidney cortex, LC-MS/MS; for Tmax formed colistin/colistin B in kidneys: NCA; for Cmax formed colistin/colistin B in kidneys: mean ± SD
Procedure, shortened: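 Male Sprague-Dawley rats (300 ± 15 g) got one i.p. dose in saline. At each sampling time rats were anaesthetised with tiletamine-zolazepam (40 mg/kg) and killed, and the left kidney was frozen at −70 °C. Kidney cortex was homogenised in saline (1:10 m/v, 1% BSA). Samples went through WCX solid-phase extraction with polymyxin B1 internal standard, then LC-MS/MS. Prodrug was calculated as total (after […] sulfuric acid hydrolysis) minus free colistin/colistin B. Parameters came from non-compartmental analysis.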

[3] = PK-TD model, PK component; type: in vivo; settings: rats, single i.p. CMS-E2 40 mg/kg CBA, one-compartment PK-TD model, mean ± SD
Procedure, shortened: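 Plasma prodrug and formed colistin/colistin B concentrations after i.p. dosing were fitted by a compartmental model. The final model used one compartment each for prodrug and formed drug, a conversion rate constant, and linear first-order total clearance from both. Fit was judged by R², AIC, BIC and visual inspection. Estimates are mean ± SD.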

rats = assay: Regression of kidney colistin/colistin B concentrations against CR, BUN, SQS; type: in vivo; settings: 95% CI
[4] = cited from earlier work
[5] = cited from earlier work; remark: listed apart in the source
[6] = single i.p. CMS or CMS-E2 20 mg/kg CBA
[7] = single i.p. CMS-E2 40 mg/kg CBA

## CC(C)CCCCC(=O)N[C@@H](CCN)C(=O)N[C@H](C(=O)N[C@@H](CCN)C(=O)N[C@H]1CCNC(=O)[C@H]([C@@H](C)O)NC(=O)[C@H](CCN)NC(=O)[C@H](CCN)NC(=O)[C@H](CC(C)C)NC(=O)[C@@H](CC(C)C)NC(=O)[C@H](CCN)NC1=O)[C@@H](C)O [colistin B] ({Heptanoyl(6-Me)}-[Dab]T[Dab][Dab][Dab][dL]L[Dab][Dab]T; lactam 4-C)
[1]; [6]
  AUC0-inf formed colistin/colistin B in plasma: 4140 ± 1260 ng·h/mL
  Cmax formed colistin/colistin B in plasma: 1140 ± 217 ng/mL
  Tmax formed colistin/colistin B in plasma: 1.67 ± 0.471 h
  t1/2 formed colistin/colistin B in plasma: 1.22 ± 0.313 h
[1]; [7]
  AUC0-inf formed colistin/colistin B in plasma: 35500 ± 23900 ng·h/mL
  Cmax formed colistin/colistin B in plasma: 7080 ± 2770 ng/mL
  Tmax formed colistin/colistin B in plasma: 4.71 ± 0.881 h
  t1/2 formed colistin/colistin B in plasma: 2.13 ± 0.827 h
[2]; male, Sprague-Dawley, rat, ip, 20 mg/kg CBA, Kidney/plasma ratio of AUC0-inf, rats, single i.p. CMS or CMS-E2 20 mg/kg CBA
  Kp: 19.7
[2]; male, Sprague-Dawley, rat, ip, 40 mg/kg CBA, Kidney/plasma ratio of AUC0-inf, rats, single i.p. CMS-E2 40 mg/kg CBA
  Kp: 39.6
[2]; male, Sprague-Dawley, rat, ip, 40 mg/kg CBA, Kidney/plasma ratio of Cmax, rats, single i.p. CMS-E2 40 mg/kg CBA
  Kp: 20.1
[2]; male, Sprague-Dawley, rat, kidney cortex, ip, 20 mg/kg CBA, SD
  tissue level at time at 8 h: 4860 ± 2360 ng/g
[2]; male, Sprague-Dawley, rat, kidney cortex, ip, 40 mg/kg CBA, SD
  tissue level at time at 24 h: 11500 ± 1740 ng/g
[2]; [6]
  Tmax formed colistin/colistin B in kidneys: 4 h
[2]; single i.p. CMS or CMS-E2 20 mg/kg CBA, SD
  Cmax formed colistin/colistin B in kidneys: 17.6 ± 6.79 µg/g
[2]; [7]
  Tmax formed colistin/colistin B in kidneys: 10 h
[2]; single i.p. CMS-E2 40 mg/kg CBA, SD
  Cmax formed colistin/colistin B in kidneys: 148 ± 32.8 µg/g
[2]; rats, single i.p. CMS or CMS-E2 20 mg/kg CBA
  Kidney/plasma ratio of Cmax, colistin/colistin B: 15.4
[3]
  CLcolistin/colistin B (total body clearance): 1.89 ± 0.809 mL/min/kg
rats; ordered logistic regression
  regression coefficient between kidney concentration and SQS: 0.03
rats; simple linear regression
  regression coefficient between kidney concentration and contemporaneous BUN: 0.08
  regression coefficient between kidney concentration and contemporaneous CR: 1.58
[4]
  plasma protein binding: 41.7 ± 12.4%
[5]
  clearance after the colistin sulfate: 5.2 ± 0.4 mL/min/kg
  clearance relative to colistin: almost half
  clearance when administered as a single component: 3.05 ± 0.62 mL/min/kg
